This passage reports Biodistribution results from ChEMBL document CHEMBL1149099, “Comparative in vivo stability of copper-64-labeled cross-bridged and conventional tetraazamacrocyclic complexes” (J Med Chem, 2004).

For data set [1], the species on record is Rattus norvegicus. The data set is described as follows: Biodistribution of radiolabeled compound in rat bone after 24 hr activity expressed as %ID/Organ. Type of data set: ADME, organism-based, Bone element. The note with it: in vivo. In outline: (§1)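 Mature female Sprague-Dawley rats (180–200 g) each received the 64Cu complex diluted with saline, about 15 μCi in 150 μL. Groups were sacrificed at 5 min, 30 min, 2 h and 24 h postinjection. Organs were excised, weighed and gamma-counted. %ID/organ was calculated against a weighed, counted standard.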

Data set [2] is filed under the species Rattus norvegicus. Description: Biodistribution of radiolabeled compound in rat liver after 30 min activity expressed as %ID/Organ. Format: ADME, organism-based. The note with it: in vivo, 0.5 h. In outline: as §1
The species named for data set [3] is Rattus norvegicus. Description: Biodistribution of radiolabeled compound in rat blood after 24 hr activity expressed as %ID/Organ. Type of data set: ADME, organism-based. The note with it: in vivo. In outline: as §1
The species entered for data set [4] is Rattus norvegicus. Description: Biodistribution of radiolabeled compound in rat brain after 2 hr activity expressed as %ID/Organ. Format: ADME, organism-based. As to conditions: in vivo. The essentials:
as §1

The species named for data set [5] is Rattus norvegicus. Description: Biodistribution of radiolabeled compound in rat fat after 2 hr activity expressed as %ID/Organ. Format: ADME, organism-based, Adipose tissue. As to conditions: in vivo. In outline: as §1
The species entered for data set [6] is Rattus norvegicus. Description: Biodistribution of radiolabeled compound in rat kidney after 2 hr activity expressed as %ID/Organ. Type of data set: ADME, organism-based. The note with it: in vivo. In outline: as §1
Data set [7] is filed under the species Rattus norvegicus. The data set is described as follows: Biodistribution of radiolabeled compound in rat lung after 2 hr activity expressed as %ID/Organ. Format: ADME, organism-based. The note with it: in vivo. In outline: as §1
The species named for data set [8] is Rattus norvegicus. Description: Biodistribution of radiolabeled compound in rat lung after 24 hr activity expressed as %ID/Organ. Format: ADME, organism-based. As to conditions: in vivo. The essentials: as §1
The species named for data set [9] is Rattus norvegicus. The data set is described as follows: Biodistribution of radiolabeled compound in rat fat after 5 min activity expressed as %ID/Organ. Format: ADME, organism-based, Adipose tissue. As to conditions: in vivo. In outline: as §1
Data set [10] is filed under the species Rattus norvegicus. Description: Biodistribution of radiolabeled compound in rat blood after 30 min activity expressed as %ID/Organ. Type of data set: ADME, organism-based. As to conditions: in vivo, 0.5 h. The essentials: as §1
The species entered for data set [11] is Rattus norvegicus. The data set is described as follows: Biodistribution of radiolabeled compound in rat liver after 2 hr activity expressed as %ID/Organ. As to conditions: in vivo. Type of data set: ADME, organism-based. In outline:
as §1

The species named for data set [12] is Rattus norvegicus. Description: Biodistribution of radiolabeled compound in rat muscle after 2 hr activity expressed as %ID/Organ. Format: ADME, organism-based, Muscle tissue. The note with it: in vivo. The essentials:
as §1

The species named for data set [13] is Rattus norvegicus. Description: Biodistribution of radiolabeled compound in rat liver after 24 hr activity expressed as %ID/Organ. The note with it: in vivo. Format: ADME, organism-based. The essentials:
as §1

Data set [14] is filed under the species Rattus norvegicus. The data set is described as follows: Biodistribution of radiolabeled compound in rat blood after 2 hr activity expressed as %ID/Organ. Type of data set: ADME, organism-based. As to conditions: in vivo. The essentials:
as §1

For data set [15], the species on record is Rattus norvegicus. The data set is described as follows: Biodistribution of radiolabeled compound in rat bone after 2 hr activity expressed as %ID/Organ. Format: ADME, organism-based, Bone element. The note with it: in vivo. In outline: as §1
For data set [16], the species on record is Rattus norvegicus. Description: Biodistribution of radiolabeled compound in rat kidney after 30 min activity expressed as %ID/Organ. Format: ADME, organism-based. As to conditions: in vivo, 0.5 h. The essentials:
as §1

The species entered for data set [17] is Rattus norvegicus. The data set is described as follows: Biodistribution of radiolabeled compound in rat bone after 30 min activity expressed as %ID/Organ. Format: ADME, organism-based, Bone element. As to conditions: in vivo, 0.5 h. In outline:
as §1

The species named for data set [18] is Rattus norvegicus. The data set is described as follows: Biodistribution of radiolabeled compound in rat heart after 24 hr activity expressed as %ID/Organ. Type of data set: ADME, organism-based. The note with it: in vivo. The essentials:
as §1

For data set [19], the species on record is Rattus norvegicus. The data set is described as follows: Biodistribution of radiolabeled compound in rat muscle after 30 min activity expressed as %ID/Organ. Format: ADME, organism-based, Muscle tissue. The note with it: in vivo, 0.5 h. In outline: as §1
The species entered for data set [20] is Rattus norvegicus. Description: Biodistribution of radiolabeled compound in rat brain after 24 hr activity expressed as %ID/Organ. Type of data set: ADME, organism-based. The note with it: in vivo. In outline:
as §1

For data set [21], the species on record is Rattus norvegicus. The data set is described as follows: Biodistribution of radiolabeled compound in rat heart after 30 min activity expressed as %ID/Organ. Type of data set: ADME, organism-based. The note with it: in vivo, 0.5 h. The essentials:
as §1

For data set [22], the species on record is Rattus norvegicus. Description: Biodistribution of radiolabeled compound in rat heart after 5 min activity expressed as %ID/Organ. Format: ADME, organism-based. As to conditions: in vivo. In outline: as §1
For data set [23], the species on record is Rattus norvegicus. The data set is described as follows: Biodistribution of radiolabeled compound in rat muscle after 5 min activity expressed as %ID/Organ. The note with it: in vivo. Format: ADME, organism-based, Muscle tissue. In outline: as §1
For data set [24], the species on record is Rattus norvegicus. Description: Biodistribution of radiolabeled compound in rat muscle after 24 hr activity expressed as %ID/Organ. Type of data set: ADME, organism-based, Muscle tissue. The note with it: in vivo. The essentials:
as §1

Data set [25] is filed under the species Rattus norvegicus. The data set is described as follows: Biodistribution of radiolabeled compound in rat bone after 5 min activity expressed as %ID/Organ. Type of data set: ADME, organism-based, Bone element. As to conditions: in vivo. The essentials:
as §1

For data set [26], the species on record is Rattus norvegicus. Description: Biodistribution of radiolabeled compound in rat brain after 30 min activity expressed as %ID/Organ. As to conditions: in vivo, 0.5 h. Type of data set: ADME, organism-based. The essentials:
as §1

The species entered for data set [27] is Rattus norvegicus. Description: Biodistribution of radiolabeled compound in rat liver after 5 min activity expressed as %ID/Organ. Type of data set: ADME, organism-based. The note with it: in vivo. In outline:
as §1

Data set [28] is filed under the species Rattus norvegicus. Description: Biodistribution of radiolabeled compound in rat kidney after 24 hr activity expressed as %ID/Organ. As to conditions: in vivo. Format: ADME, organism-based. The essentials: as §1
For data set [29], the species on record is Rattus norvegicus. Description: Biodistribution of radiolabeled compound in rat lung after 30 min activity expressed as %ID/Organ. Type of data set: ADME, organism-based. The note with it: in vivo, 0.5 h. In outline: as §1
The species named for data set [30] is Rattus norvegicus. The data set is described as follows: Biodistribution of radiolabeled compound in rat fat after 30 min activity expressed as %ID/Organ. Format: ADME, organism-based, Adipose tissue. As to conditions: in vivo, 0.5 h. The essentials: as §1
The species entered for data set [31] is Rattus norvegicus. The data set is described as follows: Biodistribution of radiolabeled compound in rat fat after 24 hr activity expressed as %ID/Organ. Format: ADME, organism-based, Adipose tissue. As to conditions: in vivo. The essentials:
as §1

The species named for data set [32] is Rattus norvegicus. Description: Biodistribution of radiolabeled compound in rat blood after 5 min activity expressed as %ID/Organ. Type of data set: ADME, organism-based. The note with it: in vivo. In outline:
as §1

The species entered for data set [33] is Rattus norvegicus. Description: Biodistribution of radiolabeled compound in rat brain after 5 min activity expressed as %ID/Organ. The note with it: in vivo. Format: ADME, organism-based. In outline: as §1
For data set [34], the species on record is Rattus norvegicus. Description: Biodistribution of radiolabeled compound in rat kidney after 5 min activity expressed as %ID/Organ. As to conditions: in vivo. Type of data set: ADME, organism-based. In outline:
as §1

The species named for data set [35] is Rattus norvegicus. Description: Biodistribution of radiolabeled compound in rat lung after 5 min activity expressed as %ID/Organ. Format: ADME, organism-based. The note with it: in vivo. The essentials:
as §1

For data set [36], the species on record is Rattus norvegicus. The data set is described as follows: Biodistribution of radiolabeled compound in rat heart after 2 hr activity expressed as %ID/Organ. Type of data set: ADME, organism-based. As to conditions: in vivo. The essentials:
as §1

The species entered for data set [37] is Rattus norvegicus. The data set is described as follows: Biodistribution of radiolabeled compound in rat blood after 24 hr postinjection activity expressed as %ID/Organ. Format: ADME, organism-based. As to conditions: in vivo.
For data set [38], the species on record is Rattus norvegicus. The data set is described as follows: Biodistribution of radiolabeled compound in rat liver after 24 hr postinjection activity expressed as %ID/Organ. Type of data set: ADME, organism-based. The note with it: in vivo.
The species entered for data set [39] is Rattus norvegicus. The data set is described as follows: Biodistribution of radiolabeled compound in rat kidney after 24 hr postinjection activity expressed as %ID/Organ. Type of data set: ADME, organism-based. As to conditions: in vivo.

As to Cu-CB-DO2A, the Biodistribution in data set [1] was found to be 0.24%; in data set [2] it was 1.47%; in data set [3], 0.14%; in data set [4], 0.008%; in data set [5], 0.22%; in data set [6], 0.44%. Besides, the Biodistribution in data set [7] was found to be 0.044%; in data set [8], 0.019%; in data set [9] it was 3.99%; in data set [10], 3.79%; in data set [11] it was 0.93%; in data set [12] it was 1.39%. Moreover, the Biodistribution is reported as 0.39% in data set [13]; 0.32% in [14]; 0.56% in data set [15]; 1.14% in data set [16]; 1.69% in data set [17]; 0.0065% in [18]. Moreover, the Biodistribution in data set [19] worked out at 6.42%; in data set [20], 0.002%; in [21] it was 0.067%; in data set [22] it was 0.22%; in [23], 18.27%; in [24], 0.28%. Also, the Biodistribution turned out to be 4.52% in data set [25]; 0.036% in data set [26]; 2.47% in data set [27]; 0.064% in [28]; 0.21% in data set [29]; 2.14% in [30]. The Biodistribution worked out at 0.12% in [31]; 13.45% in [32]; 0.097% in data set [33]; 2.64% in data set [34]; 0.72% in [35]; 0.0095% in data set [36].

Take Cu-CB-TE2A: the Biodistribution amounted to 0.032% in data set [37], 0.14% in [38] and 0.064% in [39].

Take Cu-DOTA: the Biodistribution in data set [37] was 0.58%; in data set [38] it was 1.05%; in data set [39] it was 0.54%.

Regarding Cu-TETA, the Biodistribution in [37] worked out at 0.21%; in data set [38], 0.49%; in data set [39], 0.21%.
